Assay [1] in a line: Inhibition of DNA-PK isolated from human HeLa cell extract assessed as reduction in p53 Ser15 phosphorylation by chemiluminescence assay. The assay is classed as cell-free.
Assay [2] concerns HeLa. Briefly: Potentiation of ionizing radiation-induced cytotoxicity in human HeLa cells assessed as dose modification ratio at 0.1 uM pretreated 1 hr before 2 Gy ionizing radiation by Giemsa staining relative untreated control. The assay is classed as functional. In a few lines:
(§1)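 HeLa cells seeded in six-well dishes and left overnight at 37 °C/5% CO2. Compound or vehicle given 1 h before a single 2 Gy X-ray dose, then incubated overnight. Medium replaced without compound and cells grown 6-8 days. Colonies Giemsa-stained and counted automatically. DMR is % survival at 2 Gy without compound divided by % survival at 2 Gy with compound.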

Assay [3] deals with HeLa. Briefly: Potentiation of ionizing radiation-induced cytotoxicity in human HeLa cells assessed as dose modification ratio at 0.5 uM pretreated 1 hr before 2 Gy ionizing radiation by Giemsa staining relative untreated control. The assay is classed as functional. In short, it runs like this:
as §1

The values that follow come from ChEMBL document CHEMBL1629444, “DNA-dependent protein kinase (DNA-PK) inhibitors. Synthesis and biological activity of quinolin-4-one and pyridopyrimidin-4-one surrogates for the chromen-4-one chemotype” (J Med Chem, 2010).

pIC50: −log10 of the molar value.

By pIC50 is commonly meant −log10 of the IC50, conventionally taken in molar units. As for `O=C(CCN1CCCCC1)Nc1ccc(-c2cccc3c(=O)cc(N4CCOCC4)[nH]c23)c2oc3ccccc3c12`, the pIC50 in assay [1] is 6.50. In addition, the results for the Ratio with HeLa [2] and in the assay with HeLa [3] were 1 and 1.1, respectively.
The corresponding values for `O=C(CCNCC1CCCO1)Nc1ccc(-c2cccn3c(=O)cc(N4CCOCC4)nc23)c2sc3ccccc3c12` (centres undefined) are 7.11, 4.3 and 4.3.
In the same order, the values of `CC(=O)N1CCN(CCC(=O)Nc2ccc(-c3cccn4c(=O)cc(N5CCOCC5)nc34)c3sc4ccccc4c23)CC1` are 7.49, 2.1 and 2.1.
As for `C[C@@H]1CN(CC(=O)Nc2ccc(-c3cccn4c(=O)cc(N5CCOCC5)nc34)c3oc4ccccc4c23)C[C@H](C)O1`, the pIC50 in assay [1] was 7.82. For the same molecule, the Ratio with HeLa [2] was 1; in the assay with HeLa [3], 3.
In the same order, the values of `O=C(CCN1CCCCC1)Nc1ccc(-c2cccn3c(=O)cc(N4CCOCC4)nc23)c2oc3ccccc3c12` are 7.68, 2.5 and 1.
The corresponding values for `O=C(CCN1CCCCC1)Nc1ccc(-c2cccn3c(=O)cc(N4CCOCC4)nc23)c2sc3ccccc3c12` are 7.55, 14.3 and 14.3.
The corresponding values for `O=C(CN(CCO)CCO)Nc1ccc(-c2cccn3c(=O)cc(N4CCOCC4)nc23)c2sc3ccccc3c12` are 7.54, 1.1 and 3.8.
As for `COCCN1CCN(CC(=O)Nc2ccc(-c3cccn4c(=O)cc(N5CCOCC5)nc34)c3sc4ccccc4c23)CC1`, the pIC50 in assay [1] was 7.66. The Ratio in the assay on HeLa [2] was determined as 4; in the assay with HeLa [3] it was 14.4.
